# Measured values as given in ChEMBL document CHEMBL3774372, “Design, physico-chemical properties and biological evaluation of some new N-[(phenoxy)alkyl]- and N-{2-[2-(phenoxy)ethoxy]ethyl}aminoalkanols as anticonvulsant agents” (Bioorg Med Chem, 2016).
# Activity calls are given as the source filed them.
# How the values were obtained:
# [1] = target: 5-hydroxytryptamine receptor 2C (Homo sapiens, UniProt P28335); assay: Displacement of [3H][…] from human recombinant 5-HT2C receptor expressed in HEK293 cells; format: cell-based
# 5-hydroxytryptamine receptor 2C, sequence (P28335 whole entry): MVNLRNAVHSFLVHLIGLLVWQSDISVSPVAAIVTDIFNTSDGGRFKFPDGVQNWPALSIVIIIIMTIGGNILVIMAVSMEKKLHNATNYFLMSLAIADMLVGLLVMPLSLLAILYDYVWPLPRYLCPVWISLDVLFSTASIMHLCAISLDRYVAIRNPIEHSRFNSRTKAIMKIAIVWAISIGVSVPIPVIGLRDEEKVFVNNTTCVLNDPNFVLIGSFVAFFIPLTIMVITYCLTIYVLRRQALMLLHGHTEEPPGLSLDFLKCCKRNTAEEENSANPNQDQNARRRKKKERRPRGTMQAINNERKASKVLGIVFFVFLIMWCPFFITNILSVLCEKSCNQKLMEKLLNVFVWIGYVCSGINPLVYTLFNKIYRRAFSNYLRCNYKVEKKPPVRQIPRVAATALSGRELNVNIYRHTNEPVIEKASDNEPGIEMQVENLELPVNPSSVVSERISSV
# Mus musculus [2] = assay: Anticonvulsant activity in mouse assessed as protection against subcutaneous pentylenetetrazol-induced seizures at 30 mg/kg, ip measured after 4 hrs; format: functional, organism-based
# How it was run: (§1)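 Mice dosed ip as 0.5% methylcellulose suspension; pentylenetetrazole 85 mg/kg in 0.9% NaCl injected subcutaneously into posterior midline, animals watched at least 30 min. Protection = no threshold seizure (single clonic spasm episode lasting ≥5 s); scored protected/tested.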
# Mus musculus [3] = assay: Anticonvulsant activity in mouse assessed as protection against maximal electric shock-induced seizures at 30 mg/kg, ip measured after 0.5 hrs; format: functional, organism-based
# How it was run: (§2)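 Mice dosed ip with suspension in 0.5% methylcellulose; maximal electroshock applied at the listed time after dosing. Protection = abolition of hindlimb tonic extension component of seizure; reported as animals protected/animals tested.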
# Mus musculus [4] = assay: Neurotoxicity in mouse at 30 mg/kg, ip after 4 hrs by rotarod test; format: toxicity, organism-based; details: in vivo
# How it was run: (§3)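 Mice were dosed ip with compound suspended in 0.5% methylcellulose. Rotarod: a 1 in. knurled rod turning at 6 rpm. Neurotoxicity was scored as failure to stay on the rod for at least 1 min in each of three trials. Results are given as the number of animals affected out of the number tested.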
# Rattus norvegicus [5] = assay: Neurotoxicity in rat at 30 mg/kg, po after 2 hrs by rotarod test; format: toxicity, organism-based; details: in vivo
# Mus musculus [6] = assay: Anticonvulsant activity in mouse assessed as protection against maximal electric shock-induced seizures at 30 mg/kg, ip measured after 4 hrs; format: functional, organism-based; how it was run: as §2
# Mus musculus [7] = assay: Neurotoxicity in mouse at 30 mg/kg, ip after 0.5 hrs by rotarod test; format: toxicity, organism-based; details: in vivo; how it was run: as §3
# Rattus norvegicus [8] = assay: Anticonvulsant activity in rat assessed as protection against maximal electric shock-induced seizures at 30 mg/kg, po measured after 0.5 hrs; format: functional, organism-based
# How it was run: (§4)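 Rats dosed ip or orally as 0.5% methylcellulose suspension; maximal electroshock at listed time. Protection = abolition of hindlimb tonic extension; 4 rats per group, scored protected/tested.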
# Rattus norvegicus [9] = assay: Neurotoxicity in rat at 30 mg/kg, po after 4 hrs by rotarod test; format: toxicity, organism-based; details: in vivo
# Mus musculus [10] = assay: Neurotoxicity in mouse at 300 mg/kg, ip after 0.5 hrs by rotarod test; format: toxicity, organism-based; details: in vivo; how it was run: as §3
# Vibrio harveyi [11] = assay: Antimutagenic activity against Vibrio harveyi BB7M assessed as inhibition of NQNO-induced mutagenicity after 48 hrs; format: functional
# How it was run: (§5)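 V. harveyi cultures grown exponentially to A600 0.1 at 30 °C, exposed to test compound for 15 min, then to NQNO, and grown on to A600 0.3–0.4. 5 × 10⁶ cells plated on BOSS agar with neomycin (100, final). Neomycin-resistant colonies counted after 48 h at 30 °C. Result given as % inhibition of NQNO mutagenicity; three independent repeats.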
# Rattus norvegicus [12] = assay: Anticonvulsant activity in rat assessed as protection against maximal electric shock-induced seizures at 30 mg/kg, po measured after […]; format: functional, organism-based
# Mus musculus [13] = assay: Anticonvulsant activity in mouse assessed as protection against maximal electric shock-induced seizures at 3 mg/kg, ip measured after 0.5 hrs; format: functional, organism-based; how it was run: as §2
# Vibrio harveyi [14] = assay: Mutagenicity in Vibrio harveyi BB7XM assessed as number of colonies after 48 hrs (reference value: 14 no_unit); format: ADME, organism-based; details: in vivo
# How it was run: (§6)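 Vibrio harveyi mutagenicity test: test compound was added to exponentially growing cultures (A600 = 0.1, 30 °C) and grown to OD600 0.3–0.4. Then 5 × 10^6 cells were plated on BOSS agar with neomycin (final 100 µg/mL) and incubated 48 h at 30 °C. Neomycin-resistant colonies were counted. Triplicate; controls were water, DMSO and NQNO 40 ng/mL.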
# Mus musculus [15] = assay: Neurotoxicity in mouse at 10 mg/kg, ip after 0.5 hrs by rotarod test; format: toxicity, organism-based; details: in vivo; how it was run: as §3
# Vibrio harveyi [16] = assay: Antimutagenic activity against Vibrio harveyi BB7X assessed as inhibition of NQNO-induced mutagenicity after 48 hrs; format: functional; how it was run: as §5
# Rattus norvegicus [17] = assay: Anticonvulsant activity in rat assessed as protection against maximal electric shock-induced seizures at 30 mg/kg, po measured after 1 hr; format: functional, organism-based; how it was run: as §4
# Rattus norvegicus [18] = assay: Neurotoxicity in rat at 30 mg/kg, po after […] by rotarod test; format: toxicity, organism-based; details: in vivo
# Rattus norvegicus [19] = assay: Anticonvulsant activity in rat assessed as protection against maximal electric shock-induced seizures at 30 mg/kg, po measured after 4 hrs; format: functional, organism-based; how it was run: as §4
# Mus musculus [20] = assay: Neurotoxicity in mouse at 100 mg/kg, ip after 0.5 hrs by rotarod test; format: toxicity, organism-based; details: in vivo; how it was run: as §3
# Mus musculus [21] = assay: Anticonvulsant activity in mouse assessed as protection against subcutaneous pentylenetetrazol-induced seizures at 30 mg/kg, ip measured after 0.5 hrs; format: functional, organism-based; how it was run: as §1
# Mus musculus [22] = assay: Neurotoxicity in mouse at 3 mg/kg, ip after 0.5 hrs by rotarod test; format: toxicity, organism-based; details: in vivo; how it was run: as §3
# Vibrio harveyi [23] = assay: Antimutagenic activity against Vibrio harveyi BB7 assessed as inhibition of NQNO-induced mutagenicity after 48 hrs; format: functional; how it was run: as §5
# Rattus norvegicus [24] = assay: Neurotoxicity in rat at 30 mg/kg, po after 1 hr by rotarod test; format: toxicity, organism-based; details: in vivo
# Vibrio harveyi [25] = assay: Mutagenicity in Vibrio harveyi BB7M assessed as number of colonies after 48 hrs (reference value: 13 to 14 no_unit); format: ADME, organism-based; details: in vivo; how it was run: as §6
# Rattus norvegicus [26] = assay: Anticonvulsant activity in rat assessed as protection against maximal electric shock-induced seizures at 30 mg/kg, po measured after 2 hrs; format: functional, organism-based; how it was run: as §4
# Rattus norvegicus [27] = assay: Neurotoxicity in rat at 30 mg/kg, po after 0.5 hrs by rotarod test; format: toxicity, organism-based; details: in vivo
# Mus musculus [28] = assay: Anticonvulsant activity in mouse assessed as protection against maximal electric shock-induced seizures at 10 mg/kg, ip measured after 0.5 hrs; format: functional, organism-based; how it was run: as §2
# Vibrio harveyi [29] = assay: Mutagenicity in Vibrio harveyi BB7X assessed as number of colonies after 48 hrs (reference value: 15 to 16 no_unit); format: ADME, organism-based; details: in vivo; how it was run: as §6
# Vibrio harveyi [30] = assay: Antimutagenic activity against Vibrio harveyi BB7XM assessed as inhibition of NQNO-induced mutagenicity after 48 hrs; format: functional; how it was run: as §5
# Vibrio harveyi [31] = assay: Mutagenicity in Vibrio harveyi BB7 assessed as number of colonies after 48 hrs (reference value: 13 to 14 no_unit); format: ADME, organism-based; details: in vivo; how it was run: as §6
# [32] = […] from rat cerebral cortex Sodium channel site 2; format: tissue-based
# [33] = Displacement of [35S]dATPalpha S from rat cerebral cortex P2Y receptor; format: tissue-based
# How it was run: (§7)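 Radioligand binding on rat cerebral cortex preparations: [35S]TBPS (GABA-gated Cl⁻ channel), [125I]apamin (SKCa), [3H]batrachotoxinin (Na⁺ site 2), [35S]dATPαS (P2Y), [3H]TCP (PCP), [3H]flunitrazepam (central BZD).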
# Mus musculus [34] = assay: Anticonvulsant activity in mouse assessed as protection against 6 Hz psychomotor seizure at 100 mg/kg, ip after 2 hrs; format: functional, organism-based
# How it was run: (§8)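 Suspension in 0.5% methylcellulose given ip to mice; corneal stimulation with 0.2 ms monopolar rectangular pulses at 6 Hz for 3 s from a constant current device, mice restrained then released to observation cage. Protected if normal exploratory behaviour resumed within 10 s of stimulation. Scored as protected/tested, 4 mice per group.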
# Mus musculus [35] = assay: Neurotoxicity in mouse at 100 mg/kg, ip after 4 hrs by rotarod test; format: toxicity, organism-based; details: in vivo; how it was run: as §3
# Mus musculus [36] = assay: Anticonvulsant activity in mouse assessed as protection against maximal electric shock-induced seizures at 100 mg/kg, ip measured after 4 hrs; format: functional, organism-based; how it was run: as §2
# Mus musculus [37] = assay: Anticonvulsant activity in mouse assessed as protection against subcutaneous pentylenetetrazol-induced seizures at 100 mg/kg, ip measured after 4 hrs; format: functional, organism-based; how it was run: as §1
# Mus musculus [38] = assay: Neurotoxicity in mouse at 100 mg/kg, ip after […] by rotarod test; format: toxicity, organism-based; details: in vivo
# Mus musculus [39] = assay: Anticonvulsant activity in mouse assessed as protection against 6 Hz psychomotor seizure at 100 mg/kg, ip after 1 hr; format: functional, organism-based; how it was run: as §8
# Mus musculus [40] = assay: Anticonvulsant activity in mouse assessed as protection against 6 Hz psychomotor seizure at 100 mg/kg, ip after […]; format: functional, organism-based
# Mus musculus [41] = assay: Neurotoxicity in mouse at 300 mg/kg, ip after 4 hrs by rotarod test; format: toxicity, organism-based; details: in vivo; how it was run: as §3
# Mus musculus [42] = assay: Anticonvulsant activity in mouse assessed as protection against 6 Hz psychomotor seizure at 100 mg/kg, ip after 4 hrs; format: functional, organism-based; how it was run: as §8
# [43] = Displacement of [3H]TCP from rat cerebral cortex PCP receptor; format: tissue-based; how it was run: as §7
# [44] = Displacement of [3H]alpha,beta-MeATP from rat urinary bladder P2X receptor
structure (smiles),measurement,setting,value
"COc1cc(OC)c(C(=O)CCCCN2CCC3(CC2)NC(=O)NC3=O)cc1NS(=O)(=O)c1ccc(C(F)(F)F)cc1 [RS-102,221]",IC50,[1],1.5 nM
CC[C@@H](CO)NCCOCCOc1c(C)cccc1C,Activity,Mus musculus [2],inactive
same,Activity,Mus musculus [3],Active
same,Activity,Mus musculus [4],Non-toxic
same,Activity,Rattus norvegicus [5],Non-toxic
same,Activity,Mus musculus [6],inactive
same,Activity,Mus musculus [7],Non-toxic
same,Activity,Rattus norvegicus [8],inactive
same,Activity,Rattus norvegicus [9],Non-toxic
same,Activity,Mus musculus [10],Toxic
same,inhibition (INH),Vibrio harveyi [11],52%
same,Activity,Rattus norvegicus [12],inactive
same,Activity,Mus musculus [13],inactive
same,Activity,Vibrio harveyi [14],22
same,Activity,Mus musculus [15],Non-toxic
same,inhibition (INH),Vibrio harveyi [16],22%
same,Activity,Rattus norvegicus [17],inactive
same,Activity,Rattus norvegicus [18],Non-toxic
same,Activity,Rattus norvegicus [19],inactive
same,Activity,Mus musculus [20],Toxic
same,Activity,Mus musculus [21],inactive
same,Activity,Mus musculus [22],Non-toxic
same,inhibition (INH),Vibrio harveyi [23],88%
same,Activity,Rattus norvegicus [24],Non-toxic
same,Activity,Vibrio harveyi [25],26
same,Activity,Rattus norvegicus [26],inactive
same,Activity,Rattus norvegicus [27],Non-toxic
same,Activity,Mus musculus [28],inactive
same,Activity,Vibrio harveyi [29],27
same,inhibition (INH),Vibrio harveyi [30],15%
same,Activity,Vibrio harveyi [31],28
COc1ccc(C(=O)O[C@H]2CC[C@@]3(C)[C@@H]4CC[C@H]5[C@]6(O)C[C@H](O)[C@@]7(O)[C@@H](CN8C[C@@H](C)CC[C@H]8[C@@]7(C)O)[C@]6(O)C[C@@]53O[C@]24O)cc1OC [VERATRIDINE],IC50,[32],4000 nM
Nc1ncnc2c1ncn2[C@@H]1O[C@H](COP(O)(=S)OP(=O)(O)OP(=O)(O)O)[C@@H](O)[C@H]1O (some centres not stated),IC50,[33],29 nM
Cc1cccc(OCCOCCNC(C)CO)c1C (configuration not stated),Activity,Mus musculus [2],inactive
same,Activity,Mus musculus [3],inactive
same,Activity,Mus musculus [4],Non-toxic
same,Activity,Mus musculus [34],inactive
same,Activity,Mus musculus [35],Non-toxic
same,Activity,Mus musculus [6],inactive
same,Activity,Mus musculus [7],Non-toxic
same,Activity,Mus musculus [10],Toxic
same,Activity,Mus musculus [36],inactive
same,Activity,Mus musculus [37],inactive
same,Activity,Mus musculus [38],Toxic
same,Activity,Mus musculus [39],Active
same,Activity,Mus musculus [40],Active
same,Activity,Mus musculus [20],Toxic
same,Activity,Mus musculus [21],inactive
same,Activity,Mus musculus [41],Non-toxic
same,Activity,Mus musculus [42],inactive
C[C@]12N[C@H](Cc3ccccc31)c1ccccc12 [DIZOCILPINE],IC50,[43],4.6 nM
Nc1ncnc2c1ncn2[C@@H]1O[C@H](COP(=O)(O)CP(=O)(O)OP(=O)(O)O)[C@@H](O)[C@H]1O [DIPHOSPHOMETHYLPHOSPHONIC ACID ADENOSYL ESTER],IC50,[44],1.9 nM
